31 molecules from ChEMBL document CHEMBL1148253, “Structure-activity requirements for the antiproliferative effect of troglitazone derivatives mediated by depletion of intracellular calcium” (Bioorg Med Chem Lett, 2004) can be followed below.

SMILES strings stand for the structures. Calls of active or inactive are those of the source. No cut-off for these calls is given here. Some results are limits rather than exact numbers.

Usually logP stands for a log measure of how a compound divides between an organic and an aqueous phase. As a reminder, the IC50 is the concentration that inhibits the measured activity by half.

Series [1] can be described thus: Partition coefficient (logP). It is filed as physicochemical. To be noted: octanol/water.
Series [2] relates to PC-12. Put plainly: Tested for the intracellular Ca+2 release in PC12 cells; - = No release. It is filed as functional, cell-based. To be noted: Rattus norvegicus. The gist of the method: (§1)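 Fluo-4-loaded cells treated with drug at 80 μM for 10 min and monitored for Ca2+ release from intracellular stores. Clotrimazole is the positive control. Scored +, ± or −.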
In series [3] the test system is PC-12. Put plainly: Phosphorylation of eukaryotic initiation factor 2 alpha (eIF2alpha) in PC12 cells, +/- = Insignificant phosphorylation. It is filed as functional, cell-based. To be noted: Rattus norvegicus. Summed up:
(§2)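 Cells treated with drug at 15 μM for 2 h. Extracts western blotted with anti-phospho-Ser51 eIF2α antibody. Tro is the positive control and DMSO the negative control. Scored +, ± or −.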

Series [4] concerns PC-12. Put plainly: Concentration required for 50% inhibition of cell proliferation in PC12 cells using sulforhodamine B assay. To be noted: Rattus norvegicus. It is filed as functional, cell-based. Summed up:
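Sulforhodamine B proliferation assay; cells exposed to drug for 5 days across 0.5 to 100 μM. IC50 is the concentration giving 50% inhibition of proliferation.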
(The SRB assay estimates cell density from bound dye.)

Series [5] deals with PC-12. Description: Phosphorylation of eukaryotic initiation factor 2 alpha (eIF2alpha) in PC12 cells, - = No phosphorylation. The series is classed as functional, cell-based. As to conditions: Rattus norvegicus. Summed up: as §2
Series [6] relates to PC-12. Put plainly: Phosphorylation of eukaryotic initiation factor 2 alpha (eIF2alpha) in PC12 cells, + = Phosphorylation. It is filed as functional, cell-based. As to conditions: Rattus norvegicus. Summed up:
as §2

Series [7] has as its system PC-12. Description: Tested for the intracellular Ca+2 release in PC12 cells; + = Release. It is filed as functional, cell-based. As to conditions: Rattus norvegicus. The gist of the method: as §1
In series [8] the test system is PC-12. Put plainly: Tested for the intracellular Ca+2 release in PC12 cells; +/- = Insignificant release. It is filed as functional, cell-based. As to conditions: Rattus norvegicus. The gist of the method:
as §1

`O=C1NC(=O)/C(=C/c2ccc(OCC3CC3)cc2)S1`: the lipophilicity (logP) in series [1] (read-out: logP) was 1.99. Besides, the Activity entry in the series with PC-12 [2] was “Not toxic”; with PC-12 [3], “+/-”. In the series on PC-12 [4], this molecule returned an IC50 of 23 µM.

For the molecule `O=C1NC(=O)/C(=C/c2ccc(O)cc2)S1`, in series [1] (read-out: logP), the logP worked out at 1.05. Also, the Activity entry in the series with PC-12 [2] and in the series with PC-12 [5] was “Not toxic” throughout. The molecule also came in with an IC50 in the series on PC-12 [4] of 20 µM.

For the molecule `O=C1NC(=O)C(Cc2ccccc2)S1` (stereo unspecified), the logP in series [1] (read-out: logP) came out at 1.99. In addition, the Activity entry in the series on PC-12 [2] and in the series on PC-12 [5] was “Not toxic” in each case. In the series on PC-12 [4], this molecule returned a half-maximal inhibitory concentration (IC50) of over 100 µM.

On to `O=C1N=C(O)S/C1=C\c1ccc(OCC2CCCCC2)cc1`, for which, in series [1] (read-out: logP), the logP is 3.66. Further, the Activity entry in the series on PC-12 [6] and in the series with PC-12 [7] was “Phosphorylation” each time. In the series with PC-12 [4], this molecule had an IC50 of 14 µM.

As to `COc1ccc(CC2SC(=O)NC2=O)cc1` (stereo unspecified), in series [1] (read-out: logP), the logP was determined as 1.91. Further, the Activity entry with PC-12 [2] and in the series on PC-12 [5] was “Not toxic” each time. Also, in the series with PC-12 [4], the IC50 was over 100 µM.

As to `O=C1NC(=O)C(Cc2ccc(OCC3CCCCC3)cc2)S1` (stereo unspecified), the logP in series [1] (read-out: logP) is 3.94. Besides, the Activity entry is listed as “+/-” in the series with PC-12 [3] and “Release” in the series on PC-12 [7]. Moreover, it took 26 µM to reach half-maximal inhibition with PC-12 [4] (IC50).

As to `O=C1NC(=O)/C(=C/c2ccc(OCC3CCCC3)cc2)S1`, the logP in series [1] (read-out: logP) turned out to be 3.21.

Consider `O=C1NC(=O)C(Cc2ccc(OCC3CC3)cc2)S1` (stereo unspecified), for which the lipophilicity (logP) in series [1] (read-out: logP) was 2.26. Moreover, the Activity result in the series on PC-12 [2] and with PC-12 [5] was “Not toxic” each time. For the same molecule, the IC50 in the series with PC-12 [4] is over 100 µM.

For `O=C1N=C(O)S/C1=C\c1ccc(OCC2CCCCO2)cc1` (stereo unspecified), in series [1] (read-out: logP), the logP worked out at 2.02. Besides, the Activity entry in the series on PC-12 [6] and in the series on PC-12 [7] was “Phosphorylation” in each case. The IC50 in the series on PC-12 [4] stood at 22 µM.

As to `Cc1c(C)c2c(c(C)c1O)CCC(C)(COc1ccc(/C=C3/SC(=O)NC3=O)cc1)O2` (stereo unspecified), the logP in series [1] (read-out: logP) was found to be 5.31. Besides, the Activity result with PC-12 [6] and in the series with PC-12 [7] was “Phosphorylation” each time. This molecule displayed an IC50 in the series with PC-12 [4] of 5 µM.

On to `O=C1NC(=O)/C(=C/c2ccc(OCc3ccccc3)cc2)S1`, for which the logP in series [1] (read-out: logP) worked out at 3.4.

Regarding `Cc1c(C)c2c(c(C)c1O)CCC(C)(COc1ccc(CC3SC(=O)NC3=O)cc1)O2` (stereo unspecified) [TROGLITAZONE], the logP in series [1] (read-out: logP) worked out at 4.46. In addition, the result in the series with PC-12 [6] and in the series on PC-12 [7] was Active. Moreover, the IC50 in the series on PC-12 [4] came out at 15 µM.

As for `O=C1N=C(O)S/C1=C\c1ccc(OCC2CCCC2)cc1`, the Activity result with PC-12 [6] and in the series with PC-12 [7] was “Phosphorylation” each time. Moreover, the IC50 with PC-12 [4] was determined as 10 µM.

For the molecule `CC(C)COc1ccc(CC2SC(=O)NC2=O)cc1` (stereo unspecified), the logP in series [1] (read-out: logP) came to 3.36. Besides, the Activity result in the series with PC-12 [5] is “Not toxic”; with PC-12 [7], “Release”. In the series on PC-12 [4], this molecule had a half-maximal inhibitory concentration (IC50) of 25 µM.

On to `O=C1NC(=O)C(Cc2ccc(OCC3CCC3)cc2)S1` (stereo unspecified), for which, in series [1] (read-out: logP), the logP was 2.81. The Activity entry is “Not toxic” with PC-12 [5] and “Release” with PC-12 [7]. Further, the half-maximal inhibitory concentration (IC50) in the series on PC-12 [4] was over 100 µM.

With `CCCOc1ccc(CC2SC(=O)NC2=O)cc1` (stereo unspecified), the logP in series [1] (read-out: logP) was 2.96. The Activity result in the series with PC-12 [2] was “Not toxic”; in the series with PC-12 [3], “+/-”. In the series on PC-12 [4], this molecule came in with an IC50 of 45 µM.

Turning to `CCOc1ccc(/C=C2\SC(=O)NC2=O)cc1`, the logP in series [1] (read-out: logP) amounted to 2.16. The values for the Activity result with PC-12 [2] and with PC-12 [3] were “Not toxic” and “+/-”, respectively. The same molecule yielded an IC50 with PC-12 [4] of 27 µM.

With `O=C1NC(=O)C(Cc2ccc(OCC3CCCC3)cc2)S1` (stereo unspecified), in series [1] (read-out: logP), the logP amounted to 3.38. The Activity result in the series with PC-12 [6] and with PC-12 [7] was “Phosphorylation” each time. For the same molecule, the IC50 with PC-12 [4] came out at 25 µM.

For the molecule `COc1ccc(/C=C2\SC(=O)NC2=O)cc1`, the log partition coefficient (logP) in series [1] (read-out: logP) is 1.63. In addition, the Activity result in the series on PC-12 [2] and in the series with PC-12 [5] was “Not toxic” each time. In the series on PC-12 [4], the IC50 was 23 µM.

For `O=C1NC(=O)/C(=C/c2ccc(OCC3CCC3)cc2)S1`, in series [1] (read-out: logP), the logP was 2.54. Besides, the Activity result with PC-12 [6] and in the series on PC-12 [7] was “Phosphorylation” each time. The molecule further registered an IC50 in the series on PC-12 [4] of 13 µM.

`CC1(COc2ccc(CC3SC(=O)NC3=O)cc2)CCCCC1` (stereo unspecified) [CIGLITAZONE] yielded a logP in series [1] of 5.07. Besides, the outcome in the series on PC-12 [6] and with PC-12 [7] was Active. For the same molecule, the IC50 in the series with PC-12 [4] came out at 20 µM.

Consider `O=C1NC(=O)/C(=C/c2ccccc2)S1`, for which the logP in series [1] (read-out: logP) was determined as 1.71. For the same molecule, the Activity result in the series with PC-12 [2] and in the series on PC-12 [5] was “Not toxic” throughout. In the series on PC-12 [4], this molecule returned an IC50 of over 100 µM.

`CCC(C)(C)Oc1ccc(CC2SC(=O)NC2=O)cc1` (stereo unspecified): in series [1] (read-out: logP), the logP stood at 3.76. The Activity result in the series with PC-12 [6] and in the series with PC-12 [7] was “Phosphorylation” throughout. The molecule further had an IC50 in the series on PC-12 [4] of 23 µM.

As to `O=C1N=C(O)S/C1=C\c1ccc(OCc2ccccc2)cc1`, the Activity result in the series with PC-12 [2] and in the series on PC-12 [5] was “Not toxic” each time. The same molecule had an IC50 in the series on PC-12 [4] of 15 µM.

Regarding `O=C1NC(=O)C(Cc2ccc(OCc3ccccc3)cc2)S1` (stereo unspecified), the logP in series [1] (read-out: logP) worked out at 3.67. Moreover, the Activity result with PC-12 [2] and with PC-12 [5] was “Not toxic” each time. The same molecule came in with an IC50 in the series on PC-12 [4] of over 100 µM.

Consider `CCCOc1ccc(/C=C2\SC(=O)NC2=O)cc1`, for which, in series [1] (read-out: logP), the lipophilicity (logP) was 2.69. Also, the Activity result in the series on PC-12 [8] and in the series on PC-12 [3] was “+/-” in each case. For the same molecule, the IC50 in the series on PC-12 [4] amounted to 7 µM.

For `CCC(C)(C)Oc1ccc(/C=C2\SC(=O)NC2=O)cc1`, the logP in series [1] (read-out: logP) is 3.49. The Activity entry with PC-12 [6] and with PC-12 [7] was “Phosphorylation” throughout. In the series on PC-12 [4], this molecule returned an IC50 of 15 µM.

Regarding `O=C1NC(=O)C(Cc2ccc(OCC3CCCCO3)cc2)S1` (stereo unspecified), the logP in series [1] (read-out: logP) was 2.29. Also, the Activity entry with PC-12 [2] and with PC-12 [5] was “Not toxic” each time. Besides, the IC50 with PC-12 [4] was over 100 µM.

As to `CC(C)COc1ccc(/C=C2\SC(=O)NC2=O)cc1`, the logP in series [1] (read-out: logP) stood at 3.09. For the same molecule, the Activity entry was “Not toxic” in the series on PC-12 [2] and “+/-” in the series on PC-12 [3]. This molecule registered an IC50 in the series on PC-12 [4] of 16 µM.

As to `CCOc1ccc(CC2SC(=O)NC2=O)cc1` (stereo unspecified), the logP in series [1] (read-out: logP) stood at 2.43. The Activity entry in the series on PC-12 [2] is “Not toxic”; in the series on PC-12 [3], “+/-”. In addition, the IC50 with PC-12 [4] is over 100 µM.

Take `O=C1NC(=O)C(Cc2ccc(O)cc2)S1` (stereo unspecified) [GLITAZONE]: the logP in series [1] (read-out: logP) was found to be 1.32. The Activity result in the series on PC-12 [2] was “Not toxic”; with PC-12 [3], “+/-”. Also, the IC50 in the series with PC-12 [4] was over 100 µM.
